Assay [1] deals with Syrian golden hamster. Description: Induction of reverse cholestrol transport in high fat diet-induced dyslipidemia Syrian Golden hamster model assessed as increase in SCARB1 mRNA expression in liver at 100 mg/kg, po administered for 1 week by qRT-PCR analysis. The assay is classed as functional, organism-based. The settings on record: Mesocricetus auratus.
The species entered for assay [2] is Mus musculus. Put plainly: Activation of Wnt3a/beta-catenin in differentiated mouse 3T3L1 cells assessed as down-regulation of PPARgamma protein expression at 20 uM after 16 to 24 hrs by Western blot analysis. In short, it runs like this: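 3T3-L1 preadipocytes grown to confluence in high-glucose DMEM/10% FBS, then given differentiation media (0.5 mM IBMX, 5 µg/ml insulin, 250 nM dexamethasone) with or without 20 µM compound. Protein isolated at set time points, lysed with protease/phosphatase inhibitors, BCA-quantified, resolved by 8–12% SDS-PAGE, immunoblotted with ECL detection. β-actin loading control, densitometry normalized to actin, n=3.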
In general terms: In western blotting, separated proteins are transferred to a membrane and probed.

The species named for assay [3] is Mus musculus. Put plainly: Activation of Wnt3a/beta-catenin in mouse 3T3L1 cells assessed as induction of LEF1 expression at 20 uM after 16 to 24 hrs by Western blot analysis. Format: cell-based.
Assay [4] concerns 3T3-L1. Description: Anti-adipogenic activity in mouse 3T3L1 cells assessed as inhibition of adipogenesis after 20 mins by Oil Red O staining based assay. Format: functional, cell-based. The settings on record: 3T3-L1, 20 min. In outline:
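3T3-L1 preadipocytes differentiated with compound at 0.1, 1, 3, 10, 30, 100 and 300 µM. Oil red O absorbance read at 492 nm, concentrations log-transformed and fitted by non-linear regression to give IC50. Two to three independent experiments, mean ± SEM.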

For orientation: IC50 means the concentration needed to halve the response being measured.

Calls of active or inactive are those of the source. The rule behind the calls is not given here.

As to `Cc1ccc(S(=O)(=O)N(Cc2cn(Cc3cccc(F)c3F)nn2)Cc2cn(S(=O)(=O)c3ccc(C)cc3)c3ccccc23)cc1`, the result in assay [1], in assay [2] and in assay [3] was Active. In assay [4], the IC50 is 1.7 µM.

Values taken from ChEMBL document CHEMBL4138193, “Novel indole and triazole based hybrid molecules exhibit potent anti-adipogenic and antidyslipidemic activity by activating Wnt3a/β-catenin pathway” (Eur J Med Chem, 2018).
